Published values from different studies.
Target: Proto-oncogene tyrosine-protein kinase ROS (ROS1, Homo sapiens, UniProt P08922)

Compound | observed | mode | technique | tested at | endpoint | value
Nc1ncc(-c2nc(N3CCOCC3)nc(N3CCOCC3)n2)c(C(F)F)n1 | binding |  | competition with immobilised ligand | 10 µM | remaining binding | 54%
O=c1[nH]c2ccccc2n1C1CCN(Cc2ccc(-c3[nH]c4cc5ncnc5cc4nc3-c3ccccc3)cc2)CC1 | cell-free assay |  |  | 0.5 µM | remaining signal | 101%
COc1ncccc1-c1cnn2ccc(N3CCN(C(=O)OC(C)C)CC3)nc12 | binding |  | competition with immobilised ligand | 1 µM | remaining binding | 100%
C#Cc1n[nH]c2c(-c3cn([C@@H](C)c4ccccn4)c(=O)[nH]c3=O)cc(F)cc12 | enzyme activity | inhibitor |  | 0.1 µM | inhibition | 5.1%
N#CC1(c2ccccn2)CCN(Cc2cc(C(=O)O)c(=O)n3ccccc23)CC1 | cell-free assay |  | competition with immobilised ligand | 1 µM | remaining binding | 90%
Cn1cc(-c2cc(F)cc(N3CCn4c(cc5c4CCCC5)C3=O)c2CO)cc(Nc2ccc(N3CCN(C4COC4)CC3)cn2)c1=O | enzyme activity | inhibitor |  | 0.1 µM | inhibition | 10%
Cc1nn(C)cc1-c1nc2c(N3CCN(Cc4ccc(Cl)cc4)CC3)c(Cl)cnc2[nH]1 | binding |  | competition with immobilised ligand | 1 µM | remaining binding | 100%
Cn1cncc1[C@](O)(COc1ccc(C#N)cc1-c1ccc(OC(F)(F)F)cc1)c1ccc(C#N)cc1 | cell-free assay |  | competition with immobilised ligand | 1 µM | remaining binding | 89%
